Tests used:
Mus musculus [1] = test: Maximal proliferation induced in the presence of the mitogen-Concanavalin A (stimulated blastogenesis) in mice cells dosed at 5 ug/mL; assay type: functional; set-up: unit not given here
How it was run: (§1)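 Splenocytes from female DBA/2 mice, 6–9 weeks old; red cells lysed with cold 0.17 M NH₄Cl. Cells plated at 5 × 10⁶ cells/mL in RPMI 1640 with 5% FCS, with compound (5–80 μg/mL range) and Con A, PWM or PHA at a batch-optimized concentration. Cultured 72 h at 37 °C, 5% CO₂, with [³H]thymidine for the final 24 h, read by scintillation. Triplicate wells; mean ± SD of three cultures.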

Mus musculus [2] = organism: Mus musculus; test: Maximal proliferation induced in the presence of the mitogen-PWM ( stimulated blastogenesis) in Mice cells at a dose of 10 ug/mL; assay type: functional; set-up: unit not given here; how it was run: as §1
Mus musculus [3] = test: Proliferation induced by the mitogen alone-Concanavalin A (control blastogenesis), in mice cells dosed at 5 ug/mL; assay type: functional; set-up: unit not given here; how it was run: as §1
Mus musculus [4] = test: […] induction of Thyl+ antigen expression on murine bone marrow cells at the concentration of 3.2 uM(Fraction A).(Control group); assay type: functional
How it was run: (§2)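 Bone marrow from female C57 BL/6 mice, 5–8 weeks old, separated on a discontinuous BSA gradient. Fraction A (lowest density) and fraction B (next lowest) resuspended at 10⁶ cells/mL in HBSS with 5% BSA. Cells incubated 24 h with one compound concentration, then stained directly with FITC anti-Thy1 and counted by epifluorescence microscopy. % Thy1⁺ cells recorded for treated and control cultures.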

Mus musculus [5] = test: […] induction of Thyl+ antigen expression on murine bone marrow cells at the concentration of 3.2 uM(Fraction A).(treated); assay type: functional; how it was run: as §2
Mus musculus [6] = organism: Mus musculus; test: Proliferation induced by the mitogen alone-PWM (control blastogenesis), in Mice cells at a dose of 10 ug/mL; assay type: functional; set-up: unit not given here; how it was run: as §1
Mus musculus [7] = organism: Mus musculus; test: Proliferation induced by the mitogen alone-PHA (control blastogenesis), in Mice cells at a dose of 5 ug/mL; assay type: functional; set-up: unit not given here; how it was run: as §1
Mus musculus [8] = test: […] induction of Thyl+ antigen expression on murine bone marrow cells at the concentration of 3.2 uM(Fraction B).(Control group); assay type: functional; how it was run: as §2
Mus musculus [9] = test: […] induction of Thyl+ antigen expression on murine bone marrow cells at the concentration of 3.2 uM(Fraction B).(treated); assay type: functional; how it was run: as §2
Mus musculus [10] = test: Percent of Thyl+ positive cells / spleen x 10 e6 in nude mice (in vivo); assay type: functional
How it was run: (§3)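 Female nu/nu mice, 6–9 weeks old, dosed by gastric tube in 0.2 mL 2% arabic gum with 0.1% Tween-80; controls received vehicle only. Spleens taken 24 h later and splenocytes prepared. Thy1⁺ cells counted by direct FITC anti-Thy1 staining under epifluorescence. Five animals per group, mean ± SD.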

Mus musculus [11] = test: Percent of Thyl+ positive cells, in nude mice (in vivo); assay type: functional; how it was run: as §3
Mus musculus [12] = test: Percent of restoration in nude mice (in vivo); assay type: functional; how it was run: as §3
Mus musculus [13] = test: Percent of restoration of T- cell markers in nude mice (in vivo); assay type: functional; how it was run: as §3
Mus musculus [14] = organism: Mus musculus; test: Maximal proliferation induced in the presence of the mitogen-PHA ( stimulated blastogenesis) in Mice cells at a dose of 10 ug/mL
Mus musculus [15] = organism: Mus musculus; test: Maximal proliferation induced in the presence of the mitogen-PHA ( stimulated blastogenesis) in Mice cells at a dose of 5 ug/mL; assay type: functional; set-up: unit not given here; how it was run: as §1
Mus musculus [16] = organism: Mus musculus; test: Maximal proliferation induced in the presence of the mitogen-PWM ( stimulated blastogenesis) in Mice cells at a dose of 40 ug/mL; assay type: functional; set-up: unit not given here; how it was run: as §1
Mus musculus [17] = organism: Mus musculus; test: Proliferation induced by the mitogen alone-PWM (control blastogenesis), in Mice cells at a dose of 40 ug/mL; assay type: functional; set-up: unit not given here
How it was run: (§4)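 Splenocytes from female DBA/2 mice aged 6–9 weeks, red cells lysed with cold 0.17 M NH4Cl, cultured at 5 × 10⁶ cells/mL in RPMI 1640 with 5% FCS. Pokeweed mitogen added at a batch-adjusted optimal level, 72 h at 37 °C, 5% CO2. [³H]thymidine pulse for the final 24 h, then scintillation counting. Triplicates; mean ± SD of three cultures.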

Mus musculus [18] = organism: Mus musculus; test: Proliferation induced by the mitogen alone-PWM (control blastogenesis), in Mice cells at a dose of 20 ug/mL; assay type: functional; how it was run: as §1
Mus musculus [19] = organism: Mus musculus; test: Maximal proliferation induced by the test compound in the presence of the mitogen-PWM ( stimulated blastogenesis) in Mice cells at a dose of 20 ug/mL; assay type: functional; how it was run: as §1
Mus musculus [20] = organism: Mus musculus; test: Proliferation induced by the mitogen alone-PHA (control blastogenesis), in Mice cells at a dose of 7.5 ug/mL; assay type: functional; how it was run: as §1
Mus musculus [21] = organism: Mus musculus; test: Maximal proliferation induced by the test compound in the presence of the mitogen-PHA ( stimulated blastogenesis) in Mice cells at a dose of 7.5 ug/mL; assay type: functional; how it was run: as §1
Mus musculus [22] = test: […] induction of Thyl+ antigen expression on murine bone marrow cells at the concentration of 3 uM(Fraction A).(Control group); assay type: functional; how it was run: as §2
Mus musculus [23] = test: […] induction of Thyl+ antigen expression on murine bone marrow cells at the concentration of 3 uM(Fraction B).(Control group); assay type: functional; how it was run: as §2
Mus musculus [24] = test: […] induction of Thyl+ antigen expression on murine bone marrow cells at the concentration of 3 uM(Fraction B).(treated); assay type: functional; how it was run: as §2
Mus musculus [25] = test: […] induction of Thyl+ antigen expression on murine bone marrow cells at the concentration of 3 uM(Fraction A).(treated); assay type: functional; how it was run: as §2
Mus musculus [26] = organism: Mus musculus; test: Maximal proliferation induced in the presence of the mitogen-PWM ( stimulated blastogenesis) in Mice cells at a dose of 80 ug/mL; assay type: functional; set-up: unit not given here; how it was run: as §1
Mus musculus [27] = organism: Mus musculus; test: Proliferation induced by the mitogen alone-PWM (control blastogenesis), in Mice cells at a dose of 80 ug/mL; assay type: functional; set-up: unit not given here; how it was run: as §4
Mus musculus [28] = test: […] induction of Thyl+ antigen expression on murine bone marrow cells at the concentration of 2.5 uM(Fraction A).(Control group); assay type: functional; how it was run: as §2
Mus musculus [29] = test: […] induction of Thyl+ antigen expression on murine bone marrow cells at the concentration of 2.5 uM(Fraction A).(treated); assay type: functional; how it was run: as §2
Mus musculus [30] = test: […] induction of Thyl+ antigen expression on murine bone marrow cells at the concentration of 2.5 uM(Fraction B).(Control group); assay type: functional; how it was run: as §2
Mus musculus [31] = test: […] induction of Thyl+ antigen expression on murine bone marrow cells at the concentration of 2.5 uM(Fraction B).(treated); assay type: functional; how it was run: as §2

SMILES | Proliferative response (Mus musculus [1]) | Proliferative response (Mus musculus [3]) | Proliferative response (Mus musculus [7]) | Thylpositive cells/spleen (Mus musculus [10]) | Thylpositive cells (Mus musculus [11]) | Restoration (Mus musculus [12]) | Restoration (Mus musculus [13]) | other results
CCCCC1CCN(c2ccc(N)cc2C(=O)c2ccc(Cl)cc2)CC1 | 289.2 | 211.8 | 51.3 | 2.05e+06 cells/spleen | 3.5% | 0.6% | 3.6% | Proliferative response (Mus musculus [2]): 81.7; Differentiation (Mus musculus [4]): 3.8%; Differentiation (Mus musculus [5]): 4.2%; Proliferative response (Mus musculus [6]): 78.4; Differentiation (Mus musculus [8]): 5.2%; Differentiation (Mus musculus [9]): 6.4%; Proliferative response (Mus musculus [14]): 59.1
CC1CCN(c2ccc(N)cc2C(=O)c2ccc(Br)cc2)CC1 | 123.4 | 118.7 | 7 | – | – | – | – | Proliferative response (Mus musculus [15]): 11.1; Proliferative response (Mus musculus [16]): 56.4; Proliferative response (Mus musculus [17]): 40.5
CC1CCN(c2ccc(N)cc2C(=O)c2ccccc2Cl)CC1 | 165.5 | 150 | – | – | – | – | – | Proliferative response (Mus musculus [18]): 80; Proliferative response (Mus musculus [19]): 85.8
CC1CCN(c2ccccc2C(=O)c2ccc(Cl)cc2)CC1 | 62.7 | 92.7 | – | – | – | – | – | Proliferative response (Mus musculus [20]): 17.4; Proliferative response (Mus musculus [21]): 15.5
Nc1ccc(N2CCC(c3ccccc3)CC2)c(C(=O)c2ccc(Cl)cc2)c1 | 294.1 | 263.2 | 59.9 | 3.2e+06 cells/spleen | 5.5% | 7.4% | 12.5% | Proliferative response (Mus musculus [2]): 115.3; Differentiation (Mus musculus [22]): 3.8%; Differentiation (Mus musculus [23]): 5.2%; Proliferative response (Mus musculus [6]): 95.7; Differentiation (Mus musculus [24]): 6.4%; Differentiation (Mus musculus [25]): 7%; Proliferative response (Mus musculus [14]): 54.4
COc1ccc(C(=O)c2cc(N)ccc2N2CCC(C)CC2)cc1OC | 158.4 | 137.4 | – | – | – | – | – | Proliferative response (Mus musculus [26]): 48.8; Proliferative response (Mus musculus [27]): 44.9
Cc1cc(C(=O)c2cc(N)ccc2N2CCC(C)CC2)cc(C)c1C | 206 | 152.6 | – | – | – | – | – | Proliferative response (Mus musculus [18]): 84.5; Proliferative response (Mus musculus [19]): 77.1
CCOC(=O)Nc1ccc(N2CCC(C)CC2)c(C(=O)c2ccc(Cl)cc2)c1 | 16.3 | 8 | – | 2.5e+06 cells/spleen | 3.4% | 3.3% | 3.2% | Differentiation (Mus musculus [28]): 6.1%; Differentiation (Mus musculus [29]): 11.6%; Differentiation (Mus musculus [30]): 6.1%; Differentiation (Mus musculus [31]): 5.5%

— ChEMBL document CHEMBL1125686, “(Benzoylphenyl)piperidines: a new class of immunomodulators” (1991)
